Experimental data as given in ChEMBL document CHEMBL1157406, “Cytotoxic metabolites from the fungal endophyte Alternaria sp. and their subsequent detection in its host plant Polygonum senegalense” (J Nat Prod, 2008).

Legend:
L5178Y = assay: Cytotoxicity against mouse L5178Y cells at 10 ug/ml by MTT assay; format: functional
[1] = molecular target: T1, NUAK family SNF1-like kinase 1 (Homo sapiens, UniProt O60285); assay: Inhibition of recombinant ARK5
T1 sequence (O60285 whole entry): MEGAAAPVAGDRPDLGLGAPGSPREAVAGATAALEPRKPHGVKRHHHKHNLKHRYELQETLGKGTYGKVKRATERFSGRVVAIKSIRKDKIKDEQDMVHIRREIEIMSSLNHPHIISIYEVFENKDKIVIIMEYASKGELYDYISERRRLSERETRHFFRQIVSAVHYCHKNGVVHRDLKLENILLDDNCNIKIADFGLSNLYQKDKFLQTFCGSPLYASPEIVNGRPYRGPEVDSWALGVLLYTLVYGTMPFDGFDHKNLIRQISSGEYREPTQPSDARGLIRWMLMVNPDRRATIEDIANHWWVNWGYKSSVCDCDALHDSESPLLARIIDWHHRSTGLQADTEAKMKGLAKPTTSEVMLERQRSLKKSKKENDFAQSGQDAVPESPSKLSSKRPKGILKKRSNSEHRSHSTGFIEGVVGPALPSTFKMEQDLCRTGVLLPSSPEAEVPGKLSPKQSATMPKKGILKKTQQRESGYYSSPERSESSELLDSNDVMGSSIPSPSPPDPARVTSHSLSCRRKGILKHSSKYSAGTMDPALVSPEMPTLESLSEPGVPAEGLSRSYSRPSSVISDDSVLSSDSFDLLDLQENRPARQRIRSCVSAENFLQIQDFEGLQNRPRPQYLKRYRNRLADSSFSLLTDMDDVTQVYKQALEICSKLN

[2] = molecular target: T2, Receptor-type tyrosine-protein kinase FLT3 (Homo sapiens, UniProt P36888); assay: Inhibition of recombinant FLT3
T2 sequence (P36888 whole entry): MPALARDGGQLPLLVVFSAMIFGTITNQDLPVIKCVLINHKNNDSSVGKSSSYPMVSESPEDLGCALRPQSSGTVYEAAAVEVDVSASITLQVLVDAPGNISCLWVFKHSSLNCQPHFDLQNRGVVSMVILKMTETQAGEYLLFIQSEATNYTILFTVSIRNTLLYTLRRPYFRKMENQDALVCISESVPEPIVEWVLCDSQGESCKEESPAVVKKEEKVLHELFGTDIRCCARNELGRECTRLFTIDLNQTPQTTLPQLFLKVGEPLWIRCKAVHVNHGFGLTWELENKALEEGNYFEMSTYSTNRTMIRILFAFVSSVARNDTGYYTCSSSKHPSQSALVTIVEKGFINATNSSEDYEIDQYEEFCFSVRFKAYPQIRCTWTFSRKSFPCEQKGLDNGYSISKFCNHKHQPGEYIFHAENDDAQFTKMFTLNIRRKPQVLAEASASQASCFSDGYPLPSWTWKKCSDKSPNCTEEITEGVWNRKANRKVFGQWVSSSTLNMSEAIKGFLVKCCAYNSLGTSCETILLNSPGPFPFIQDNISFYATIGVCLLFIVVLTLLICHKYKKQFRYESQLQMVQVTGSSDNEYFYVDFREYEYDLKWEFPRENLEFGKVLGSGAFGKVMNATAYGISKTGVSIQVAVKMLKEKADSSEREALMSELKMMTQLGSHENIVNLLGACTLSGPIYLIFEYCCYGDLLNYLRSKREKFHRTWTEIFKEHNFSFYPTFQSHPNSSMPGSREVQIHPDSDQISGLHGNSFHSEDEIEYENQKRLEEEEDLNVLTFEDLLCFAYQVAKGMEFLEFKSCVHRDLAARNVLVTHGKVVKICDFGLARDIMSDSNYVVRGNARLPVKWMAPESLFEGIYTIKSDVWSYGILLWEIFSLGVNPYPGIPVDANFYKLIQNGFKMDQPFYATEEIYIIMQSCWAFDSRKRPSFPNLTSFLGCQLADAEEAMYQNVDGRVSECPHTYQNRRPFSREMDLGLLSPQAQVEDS
How it was run: (§1)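 Purified recombinant kinase, 50 µL reaction. 1 µM [γ-33P]-ATP with substrate; compound added in 10% DMSO. Tested over several concentrations; IC50 in g/mL.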

[3] = molecular target: Casein kinase II subunit alpha (Homo sapiens, UniProt P68400); assay: Inhibition of recombinant CK2alpha1; how it was run: as §1
Chain of Casein kinase II subunit alpha (P68400 whole entry): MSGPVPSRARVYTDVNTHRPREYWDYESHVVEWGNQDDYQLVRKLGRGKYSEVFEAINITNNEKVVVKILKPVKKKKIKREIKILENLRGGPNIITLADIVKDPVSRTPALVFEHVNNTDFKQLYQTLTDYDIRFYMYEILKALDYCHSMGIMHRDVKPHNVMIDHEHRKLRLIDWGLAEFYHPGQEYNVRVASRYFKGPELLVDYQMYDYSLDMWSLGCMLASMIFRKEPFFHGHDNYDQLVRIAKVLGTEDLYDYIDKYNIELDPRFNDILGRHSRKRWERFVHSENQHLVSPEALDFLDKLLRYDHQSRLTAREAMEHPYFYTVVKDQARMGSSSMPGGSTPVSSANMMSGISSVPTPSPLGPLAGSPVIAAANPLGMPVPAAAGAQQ

[4] = molecular target: Hepatocyte growth factor receptor (Homo sapiens, UniProt P08581); assay: Inhibition of recombinant MET
Chain of Hepatocyte growth factor receptor (P08581 whole entry): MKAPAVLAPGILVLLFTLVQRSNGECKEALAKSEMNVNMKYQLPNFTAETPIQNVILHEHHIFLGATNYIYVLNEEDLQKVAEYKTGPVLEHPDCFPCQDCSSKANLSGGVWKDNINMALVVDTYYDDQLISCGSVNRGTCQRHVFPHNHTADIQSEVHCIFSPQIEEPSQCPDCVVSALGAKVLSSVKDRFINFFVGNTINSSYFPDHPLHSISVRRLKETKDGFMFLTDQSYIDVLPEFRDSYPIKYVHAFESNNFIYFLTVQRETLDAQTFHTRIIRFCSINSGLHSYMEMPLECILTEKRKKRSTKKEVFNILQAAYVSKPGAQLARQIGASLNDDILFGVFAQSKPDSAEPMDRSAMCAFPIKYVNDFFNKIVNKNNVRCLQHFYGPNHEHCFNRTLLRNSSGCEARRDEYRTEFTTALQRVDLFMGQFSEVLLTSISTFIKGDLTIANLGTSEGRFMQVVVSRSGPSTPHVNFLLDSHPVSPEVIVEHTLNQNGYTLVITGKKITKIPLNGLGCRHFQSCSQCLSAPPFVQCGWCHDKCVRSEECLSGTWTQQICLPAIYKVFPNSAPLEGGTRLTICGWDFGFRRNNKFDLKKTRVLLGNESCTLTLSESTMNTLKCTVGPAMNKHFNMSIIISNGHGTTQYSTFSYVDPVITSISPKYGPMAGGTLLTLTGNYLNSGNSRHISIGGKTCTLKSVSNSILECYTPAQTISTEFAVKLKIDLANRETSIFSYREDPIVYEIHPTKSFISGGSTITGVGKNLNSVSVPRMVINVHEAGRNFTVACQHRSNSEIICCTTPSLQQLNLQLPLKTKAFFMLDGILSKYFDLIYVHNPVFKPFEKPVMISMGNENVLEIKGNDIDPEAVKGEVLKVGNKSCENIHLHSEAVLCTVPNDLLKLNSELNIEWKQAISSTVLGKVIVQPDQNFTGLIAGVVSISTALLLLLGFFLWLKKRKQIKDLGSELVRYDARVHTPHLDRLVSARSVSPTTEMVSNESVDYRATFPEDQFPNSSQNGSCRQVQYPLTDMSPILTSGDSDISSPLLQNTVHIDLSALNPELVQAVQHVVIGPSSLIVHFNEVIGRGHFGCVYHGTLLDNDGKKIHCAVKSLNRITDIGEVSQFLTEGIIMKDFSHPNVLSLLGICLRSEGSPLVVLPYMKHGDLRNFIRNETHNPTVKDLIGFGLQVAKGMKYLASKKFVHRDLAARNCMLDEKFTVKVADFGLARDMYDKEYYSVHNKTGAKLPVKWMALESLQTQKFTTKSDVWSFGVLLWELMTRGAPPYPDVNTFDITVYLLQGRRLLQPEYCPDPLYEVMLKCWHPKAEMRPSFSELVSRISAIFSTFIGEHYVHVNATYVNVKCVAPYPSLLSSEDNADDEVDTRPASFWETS

Aurora kinase B = Aurora kinase B (Homo sapiens, UniProt Q96GD4); assay: Inhibition of recombinant Aurora B; how it was run: as §1
Chain of Aurora kinase B (Q96GD4 whole entry): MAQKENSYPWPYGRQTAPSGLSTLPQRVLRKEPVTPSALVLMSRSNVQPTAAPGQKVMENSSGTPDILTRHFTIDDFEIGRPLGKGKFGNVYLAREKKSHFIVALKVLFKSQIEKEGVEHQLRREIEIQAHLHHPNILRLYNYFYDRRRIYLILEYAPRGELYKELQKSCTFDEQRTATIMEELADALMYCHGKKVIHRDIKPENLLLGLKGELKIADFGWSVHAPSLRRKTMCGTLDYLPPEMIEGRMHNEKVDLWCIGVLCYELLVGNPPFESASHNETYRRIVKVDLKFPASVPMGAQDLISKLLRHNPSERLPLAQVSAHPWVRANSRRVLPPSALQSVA

[5] = molecular target: T3, Serine/threonine-protein kinase PLK4 (Homo sapiens, UniProt O00444); assay: Inhibition of recombinant SAK
T3 sequence (O00444 whole entry): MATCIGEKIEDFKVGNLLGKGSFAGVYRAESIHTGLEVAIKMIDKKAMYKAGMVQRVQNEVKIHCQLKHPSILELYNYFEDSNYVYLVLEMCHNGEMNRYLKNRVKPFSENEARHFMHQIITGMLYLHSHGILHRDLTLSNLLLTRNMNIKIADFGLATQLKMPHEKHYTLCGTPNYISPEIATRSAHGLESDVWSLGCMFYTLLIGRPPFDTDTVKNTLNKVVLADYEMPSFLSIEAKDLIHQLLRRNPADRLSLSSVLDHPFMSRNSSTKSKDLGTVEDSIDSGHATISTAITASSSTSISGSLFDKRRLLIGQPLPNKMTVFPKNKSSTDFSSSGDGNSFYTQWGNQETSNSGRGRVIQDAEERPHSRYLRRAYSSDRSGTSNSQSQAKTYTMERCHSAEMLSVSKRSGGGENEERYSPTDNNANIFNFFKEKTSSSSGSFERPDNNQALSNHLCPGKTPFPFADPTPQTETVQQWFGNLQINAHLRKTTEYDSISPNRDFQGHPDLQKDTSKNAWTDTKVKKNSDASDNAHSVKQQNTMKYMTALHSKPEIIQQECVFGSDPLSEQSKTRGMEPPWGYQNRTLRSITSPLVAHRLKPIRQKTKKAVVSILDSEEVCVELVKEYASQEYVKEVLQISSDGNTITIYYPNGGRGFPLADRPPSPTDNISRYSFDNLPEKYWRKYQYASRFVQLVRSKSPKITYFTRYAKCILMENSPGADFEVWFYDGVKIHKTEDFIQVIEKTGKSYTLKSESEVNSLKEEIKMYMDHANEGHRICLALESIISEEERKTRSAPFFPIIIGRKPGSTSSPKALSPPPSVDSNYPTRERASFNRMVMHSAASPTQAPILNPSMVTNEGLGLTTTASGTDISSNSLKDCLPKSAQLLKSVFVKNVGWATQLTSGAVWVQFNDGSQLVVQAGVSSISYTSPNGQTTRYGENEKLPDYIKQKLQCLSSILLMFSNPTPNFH

[6] = molecular target: Serine/threonine-protein kinase PLK1 (Homo sapiens, UniProt P53350); assay: Inhibition of recombinant PLK1; how it was run: as §1
Chain of Serine/threonine-protein kinase PLK1 (P53350 whole entry): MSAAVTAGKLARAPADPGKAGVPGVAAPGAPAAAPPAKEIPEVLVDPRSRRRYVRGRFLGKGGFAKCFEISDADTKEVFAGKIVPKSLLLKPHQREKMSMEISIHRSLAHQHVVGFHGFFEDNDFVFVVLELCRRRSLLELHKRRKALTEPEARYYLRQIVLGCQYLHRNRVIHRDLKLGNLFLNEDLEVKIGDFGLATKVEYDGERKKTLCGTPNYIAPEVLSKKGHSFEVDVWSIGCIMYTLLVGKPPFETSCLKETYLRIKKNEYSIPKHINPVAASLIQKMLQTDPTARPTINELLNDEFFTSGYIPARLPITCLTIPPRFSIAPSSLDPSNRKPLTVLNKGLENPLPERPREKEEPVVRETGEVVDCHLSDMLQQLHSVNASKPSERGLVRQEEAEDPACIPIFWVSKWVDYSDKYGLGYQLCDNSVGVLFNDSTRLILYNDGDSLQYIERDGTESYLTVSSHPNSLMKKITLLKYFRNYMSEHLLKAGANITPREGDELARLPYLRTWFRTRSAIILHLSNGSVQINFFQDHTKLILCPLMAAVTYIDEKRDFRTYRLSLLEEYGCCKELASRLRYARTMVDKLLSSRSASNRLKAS

[7] = molecular target: Proto-oncogene tyrosine-protein kinase Src (Homo sapiens, UniProt P12931); assay: Inhibition of recombinant SRC; how it was run: as §1
Chain of Proto-oncogene tyrosine-protein kinase Src (P12931 2-536 limits assumed): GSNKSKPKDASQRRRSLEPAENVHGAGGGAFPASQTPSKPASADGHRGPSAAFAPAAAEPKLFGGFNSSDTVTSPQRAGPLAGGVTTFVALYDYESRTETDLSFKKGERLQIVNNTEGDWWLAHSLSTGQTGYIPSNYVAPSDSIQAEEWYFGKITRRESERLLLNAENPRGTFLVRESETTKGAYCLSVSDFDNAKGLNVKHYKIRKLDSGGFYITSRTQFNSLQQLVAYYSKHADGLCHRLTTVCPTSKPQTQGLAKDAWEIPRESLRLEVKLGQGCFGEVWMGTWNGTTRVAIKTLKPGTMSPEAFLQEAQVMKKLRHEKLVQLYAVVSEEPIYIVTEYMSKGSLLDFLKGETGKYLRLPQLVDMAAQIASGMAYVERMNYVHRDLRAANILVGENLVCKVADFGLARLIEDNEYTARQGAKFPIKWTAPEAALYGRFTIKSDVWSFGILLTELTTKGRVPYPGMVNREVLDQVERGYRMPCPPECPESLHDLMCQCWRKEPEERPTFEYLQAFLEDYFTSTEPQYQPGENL

Row | Structure (SMILES) | Activity (L5178Y) [%] | IC50 [1] | IC50 [2] | IC50 ([3]; read-out: IC50 (converted)) [µM] | IC50 ([4]; read-out: IC50 (converted)) [µM] | IC50 (Aurora kinase B) | IC50 [5] | IC50 ([6]; read-out: IC50 (converted)) [µM] | IC50 ([7]; read-out: IC50 (converted)) [µM] | IC50 ([1]; read-out: IC50 (converted)) [µM] | IC50 ([2]; read-out: IC50 (converted)) [µM] | IC50 [3] [×10⁻⁵ g/ml] | IC50 (Aurora kinase B; read-out: IC50 (converted)) [µM] | IC50 ([5]; read-out: IC50 (converted)) [µM] | IC50 [6] [×10⁻⁵ g/ml] | IC50 [4] [×10⁻⁵ g/ml] | IC50 [7] [×10⁻⁵ g/ml]
1 | Cc1cc(O)cc2oc(=O)c3c(O)cc(OS(=O)(=O)O)cc3c12 | 0.9 | 7.5 ×10⁻⁷ g/ml | 3.3 ×10⁻⁷ g/ml | 5.91 | 22.5 | 2.2 ×10⁻⁷ g/ml | 3.8 ×10⁻⁷ g/ml | 13 | 16.6 |  |  |  |  |  |  |  | 
2 | COc1cc(O)c2c(=O)oc3cc(O)cc(C)c3c2c1 | 1.8 |  |  |  |  |  |  | 30.1 | 4.41 | 14.7 | 3.67 | > 1 | 4.77 | 9.18 |  |  | 
3 | Cc1cc(O)c(O)cc1-c1cc(O)cc(O)c1C(=O)O | 0.8 |  |  |  | 9.05 |  |  |  | 17 | 9.41 | 6.52 | > 1 | 5.43 | 6.15 | > 1 |  | 
4 | COc1cc(O)c2c(=O)oc3c(O)c(O)cc(C)c3c2c1 | 47.1 | 3.5 ×10⁻⁷ g/ml | 5.3 ×10⁻⁷ g/ml |  | 5.9 |  | 8.3 ×10⁻⁷ g/ml | 19.8 | 4.86 |  |  | > 1 | 3.82 |  |  |  | 
5 | COc1cc(O)c(C(=O)O)c(-c2cc(O)c(O)cc2C)c1 [ALTENUSIN] | 1.2 |  |  |  | 14.8 |  |  | 24.5 | 28.6 | 22.7 | 5.51 | > 1 | 3.79 | 11 |  |  | 
6 | COc1cc(O)c2c(c1)-c1cc(O)c(O)cc1COC2=O [ALTERLACTONE] | 11.8 | > 1 ×10⁻⁵ g/ml | > 1 ×10⁻⁵ g/ml |  |  | > 1 ×10⁻⁵ g/ml | > 1 ×10⁻⁵ g/ml |  |  |  |  | > 1 |  |  | > 1 | > 1 | > 1
7 | COc1cc(O)c(C(=O)O)c(C2=C(C)C[C@@H](O)C2=O)c1 [ALTERNARIENONIC ACID] | 101.2 |  |  |  | 33.8 |  |  |  | 16.5 | 14.4 | 23.7 | > 1 | 10.8 | 8.98 | > 1 |  | 
8 | Cc1cc(O)cc2oc(=O)c3c(O)cc(O)cc3c12 [ALTERNARIOL] | 3.7 | 9.5 ×10⁻⁷ g/ml | 4.3 ×10⁻⁷ g/ml | 7.75 | 20.9 | 4.2 ×10⁻⁷ g/ml | 9.6 ×10⁻⁷ g/ml | 26.7 | 17 |  |  |  |  |  |  |  | 
9 | O=C1C[C@H](O)[C@@H]2c3c(ccc(O)c31)-c1ccc(O)c3c1[C@@]2(O)CCC3=O [ALTERTOXIN I] | 77.3 |  | 6.6 ×10⁻⁷ g/ml |  | 19.9 | 9.8 ×10⁻⁷ g/ml |  |  | 5.96 | 6.24 |  | > 1 |  | 4.82 | > 1 |  | 
10 | COc1cc(O)c2c(c1)C1(OC2=O)C(C)=CC(=O)C1O (centres undefined) [TALAROFLAVONE] | 92.9 | > 1 ×10⁻⁵ g/ml | > 1 ×10⁻⁵ g/ml |  |  | > 1 ×10⁻⁵ g/ml | > 1 ×10⁻⁵ g/ml |  |  |  |  | > 1 |  |  | > 1 | > 1 | > 1
